# In the library only some 3.4% were active in any assay of this set; here they are far more common.
# Hsp90 block = displaces geldanamycin probe from tumor Hsp90; P07900; NCI-N417 lysate Hsp90, Cy3B-geldanamycin FP displacement; inhibition, % at 30 µM; 64,000 tested, 0.35% active; AID 429;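 active means inhibition above 50%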;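 further: 0% = tracer plus lysate wells and 100% = tracer alone without lysate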
# JNK3 blocker = JNK3 (human) kinase inhibition | purified JNK3 kinase activity, HTS | inhibition, % at 8 µM | 60,000 tested, 0.61% active; in the data active means inhibition above about 17%;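 further: 0% = DMSO and 100% = reference inhibitor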
# Cdc25B inh = human M-phase inducer phosphatase 2 inhibition; recombinant Cdc25B, OMFP fluorescence Ex485/Em525; inhibition, %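 (compounds tested at 10 µM final in the well)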; AID 368; 65,000 tested, 0.1% active; P30305; in the data active means inhibition above about 50%
# SF1 activator = SF-1 (human) activation | Q13285 | CHO-K1 Gal4-SF-1 LBD luciferase reporter; % increase over DMSO SF-1-specific signal | activation, % at 10 µM | 65,000 tested, 1.9% active | AID 522;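 active means activation above the mean activation of all tested compounds plus 3 SD, cut at about 50% in these data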
# Target sequence (Q13285 whole entry, looked up, the tested form may be a part): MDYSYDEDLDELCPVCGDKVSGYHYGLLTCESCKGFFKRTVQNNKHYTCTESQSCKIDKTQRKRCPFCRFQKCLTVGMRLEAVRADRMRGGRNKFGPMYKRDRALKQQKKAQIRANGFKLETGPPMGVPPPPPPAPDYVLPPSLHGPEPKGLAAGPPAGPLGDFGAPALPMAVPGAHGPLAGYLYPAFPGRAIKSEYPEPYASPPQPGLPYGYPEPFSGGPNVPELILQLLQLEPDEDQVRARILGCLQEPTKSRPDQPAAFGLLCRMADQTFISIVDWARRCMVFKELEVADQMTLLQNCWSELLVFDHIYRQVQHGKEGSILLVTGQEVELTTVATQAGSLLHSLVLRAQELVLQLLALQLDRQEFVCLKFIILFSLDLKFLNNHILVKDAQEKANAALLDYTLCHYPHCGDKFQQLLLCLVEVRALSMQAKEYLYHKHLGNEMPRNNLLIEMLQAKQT
#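 Test system: transient Gal4-SF-1 LBD reporter, CHO-K1; Amount: 4,000 CHO-K1 cells per well; Doses: 10 µM only; Timing: compound exposure 20 h at 37 °C; Signal: luciferase light emission; Read-out basis: percent activation relative to DMSO median and mock-transfected background; Control set: DMSO negative control and −SF1 background wells; Replicates: one test per compound.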
# DUSP1 inh = inhibitors of human MKP-1 phosphatase. 65,000 tested, 0.15% active. AID 374. recombinant MKP-1, OMFP hydrolysis fluorescence. inhibition, %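 (compounds tested at a single concentration somewhere between 10 and 100 µM)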;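 active means inhibition above about 50%, limit read from the data; inconclusive means inhibition over screen mean plus 3 SD, below that limit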;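 further: 0% = DMSO max control wells and 100% = wells with enzyme stopped by NaOH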
# RORa activator = activators of human nuclear receptor RORA. CHO-K1 Gal4-RORA LBD luciferase reporter, luminescence; percent increase over mock-subtracted basal signal. activation, % at 10 µM. 65,000 tested, 1.5% active;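 active means activation above the mean of all tested compounds plus 3 SD, cut at about 49% in these data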;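 further: 0% = DMSO-treated RORA cells and 100% = added signal equal to DMSO minus mock-transfected cells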
# An asterisk follows results filed as active; ? = inconclusive; · = not tested or not shown.
SMILES,Hsp90 block,JNK3 blocker,Cdc25B inh,SF1 activator,DUSP1 inh,RORa activator
CCn1c(=O)cc(SCC(=O)N2CCN(Cc3ccc4c(c3)OCO4)CC2)c2ccccc21,-1,·,-14,0,56*,-8
CCOC(=O)c1ccccc1NC(=O)CSc1nnnn1C1CCCCC1,0,-12,-10,5,-26,54*
CSc1nsc(SCc2ccc(F)cc2)n1,-4,-5,-8,5,-1,4
c1ccc(-n2ncc3c(NCc4cccs4)ncnc32)cc1,3,11,4,51*,1,30
CCn1c(N)c(C(=O)NCC2CCCO2)sc1=S (configuration not stated),-3,2,2,-12,-9,5
COc1ccc(OC)c(C(=O)c2coc3ccc(O)cc23)c1,-2,18*,-4,17,6,18
Cc1nc(-c2coc3cc(OCC(=O)O)ccc3c2=O)cs1,-1,5,8,-17,-3,-29
c1ccc(-c2nc3ccccc3s2)nc1,0,0,9,60*,-6,34
Cc1ccc2nc(NC3=NCN(Cc4ccccc4)CN3)nc(C)c2c1,-1,3,3,-6,18,-14
O=C(Nc1sc2c(c1C(=O)O)CCC2)c1cccs1,-2,0,-10,30,3,27
COc1ccc(-c2nc(-c3ccc(Br)o3)no2)cc1OC,-2,8,-7,87*,24,60*
CCc1ccc(CNc2ccc(N3CCN(C(C)=O)CC3)cc2)cc1,57*,-11,-9,2,2,18
CC(C)(C)c1ccc(C(=O)N2CCC(C(=O)NCc3ccncc3)CC2)cc1,1,-1,-36,25,6,60*
CC(C)OC(=O)CSc1nnc(-c2ccc(Cl)cc2Cl)o1,2,-14,11,-7,7,-16
O=S(=O)(c1cccc(-c2nnc(SCc3nc4ccccc4s3)o2)c1)N1CCOCC1,-14,0,-19,46,21,41
O=C(c1cc2c(=O)oc3ccccc3c2s1)N1CCOCC1,2,3,-17,29,-3,46
Cc1occc1C(=O)Nc1cccc2ccccc12,6,0,-7,74*,3,28
COc1ccc(-c2noc(-c3ccco3)n2)cc1OC,-4,2,-11,50*,-10,44
O=C1NC(=O)c2c(NC(=O)C3CCCO3)cccc21 (configuration not stated),-1,21*,-4,1,0,-12
CCSCCOC(=O)C1=C(C)NC(=O)NC1c1ccccc1 (configuration not stated),88*,1,-8,-5,2,-16
Cn1c(C(=O)NCc2cccs2)cc2oc3ccccc3c21,-2,6,-6,54*,-4,60*
COc1ccc2c(c1OC)C(=O)N1c3ccccc3C(=O)N(c3ccccc3)C21 (configuration not stated),3,3,-3,0,-33,-26
O=C1CCCN1CCCNc1ncnc2c1cnn2-c1ccc(Cl)cc1,-2,-1,-24,19,5,69*
O=C(CC(SCc1ccco1)c1ccc(O)cc1)c1cccs1 (configuration not stated),0,-3,0,31,-4,87*
CC1(c2ccc(Cl)cc2)NC(=O)N(CC(=O)NC(=O)NCc2ccco2)C1=O (configuration not stated),-5,-2,-5,-6,2,-7
SMILES,Hsp90 block,JNK3 blocker,Cdc25B inh,SF1 activator,DUSP1 inh,RORa activator
O=C(NCCc1c[nH]c2ccccc12)c1cnc2n(c1=O)CCS2,-7,-5,3,48,-1,60*
Nc1nc2ccccc2n1/N=C/c1ccc(Br)cc1,2,6,1,69*,-19,70*
Cc1cc(C)c(C#N)c(=N)o1,·,·,2,-3,4,-14
COc1ccc2oc(=O)c(-c3nnc(NCc4ccco4)s3)cc2c1,1,7,-7,81*,16,80*
N=C(N)SCCN,-1,·,·,·,·,·
COc1ccc(CCn2c(-c3ccco3)nc3nc4ccccc4nc32)cc1,-19,-6,3,29,-9,12
CCOc1cccc(-c2nnc3n2N=C(c2cc(OC)ccc2OC)CS3)c1,-3,·,-9,46,23,61*
CN1CCN(c2nc3c(c(=O)n(C)c(=O)n3C)n2CC(=O)C23CC4CC(CC(C4)C2)C3)CC1,-3,-1,-1,3,1,-2
CCOC(=O)c1ccc(NC(=O)N2CCc3ccccc32)cc1,0,1,-18,61*,3,14
Cc1ccc(C(=O)Nc2nc(COc3ccccc3)cs2)s1,0,-2,-7,16,-4,19
COc1cccc(NC(=O)c2nnn(Cc3ccc(Br)cc3F)c2N)c1,1,0,5,2,-6,58*
COC(=O)C1=C(C)N(C)C(C)=C(C(=O)OC)C1c1ccc(F)c(Br)c1,-1,7,-15,-12,-3,2
CS(=O)(=O)N1CCN(c2ccccc2NC(=O)c2ccc(Cl)cc2)CC1,-1,-4,-16,-3,6,-17
O=c1c2c([nH]c3ccc(Br)cc13)CCCC2,4,-2,-6,-9,-15,9
N[C@H](CCC(=O)NCS(=O)(=O)O)C(=O)O,1,·,·,·,·,·
Cc1ccc(C(=O)N2CCCC(c3nc4c(nnn4Cc4ccccc4)c(=O)[nH]3)C2)cc1 (configuration not stated),-1,4,-9,8,10,6
CCOC(=O)c1cc2cc(OC)ccc2[nH]1,-4,-9,6,73*,-6,12
COC(=O)c1ccccc1NC(=O)COC(=O)c1ccc(C)c(NC(=O)c2ccco2)c1,-2,5,-9,-5,27,-16
Cc1occc1-c1nnc(SCC(=O)N2CCCc3ccccc32)n1Cc1ccco1,-3,-7,3,-12,-11,-4
COc1ccc(C(=O)NCc2nc3ccccc3[nH]2)cc1OC,-3,31*,-3,-1,3,0
CCSc1nnc(NC(=O)c2cccs2)s1,1,1,-11,43,8,50*
c1ccc(-c2nnc3sc(-c4cc5ccccc5o4)nn23)cc1,-3,0,-2,-18,22,-16
CCOC(=O)c1c(C)oc2cc(Br)c(OC(=O)N3CCOCC3)cc12,-2,3,-10,-3,17,-12
CCO/C(C)=N/n1c2nc3ccccc3nc2c2c(=O)n(Cc3ccccc3Cl)c(C)nc21,1,1,6,4,-20,-11
O=C(Nc1ccc(Br)c(Cl)c1)c1ccco1,-6,4,-10,92*,1,76*
Cc1cccc(N2CCN(C(=O)CCn3c(=S)[nH]c4cc5c(cc4c3=O)OCO5)CC2C)c1 (configuration not stated),-5,·,-4,-2,36,4
